These results are taken from article PMC6142812 (Bioorganic & medicinal chemistry letters, 2018).

The test system of data set [1] is other seven mGlu receptors. The following applies: comparators 1 and 2, previously published; cited from earlier work.
For another data set, the target named is rat mGlu5 (Rattus norvegicus, UniProt P31424). Briefly: Calcium mobilization rat mGlu5 functional assay. Format: cell-based. The following applies: for fold more active than 11: mGlu5 potency relative to compound 11; for mGlu5 pIC50 (±SEM): rat mGlu5 in HEK293A cells, EC80 glutamate, avg. of n ≥ 3.
rat mGlu5, sequence (P31424 21-1203): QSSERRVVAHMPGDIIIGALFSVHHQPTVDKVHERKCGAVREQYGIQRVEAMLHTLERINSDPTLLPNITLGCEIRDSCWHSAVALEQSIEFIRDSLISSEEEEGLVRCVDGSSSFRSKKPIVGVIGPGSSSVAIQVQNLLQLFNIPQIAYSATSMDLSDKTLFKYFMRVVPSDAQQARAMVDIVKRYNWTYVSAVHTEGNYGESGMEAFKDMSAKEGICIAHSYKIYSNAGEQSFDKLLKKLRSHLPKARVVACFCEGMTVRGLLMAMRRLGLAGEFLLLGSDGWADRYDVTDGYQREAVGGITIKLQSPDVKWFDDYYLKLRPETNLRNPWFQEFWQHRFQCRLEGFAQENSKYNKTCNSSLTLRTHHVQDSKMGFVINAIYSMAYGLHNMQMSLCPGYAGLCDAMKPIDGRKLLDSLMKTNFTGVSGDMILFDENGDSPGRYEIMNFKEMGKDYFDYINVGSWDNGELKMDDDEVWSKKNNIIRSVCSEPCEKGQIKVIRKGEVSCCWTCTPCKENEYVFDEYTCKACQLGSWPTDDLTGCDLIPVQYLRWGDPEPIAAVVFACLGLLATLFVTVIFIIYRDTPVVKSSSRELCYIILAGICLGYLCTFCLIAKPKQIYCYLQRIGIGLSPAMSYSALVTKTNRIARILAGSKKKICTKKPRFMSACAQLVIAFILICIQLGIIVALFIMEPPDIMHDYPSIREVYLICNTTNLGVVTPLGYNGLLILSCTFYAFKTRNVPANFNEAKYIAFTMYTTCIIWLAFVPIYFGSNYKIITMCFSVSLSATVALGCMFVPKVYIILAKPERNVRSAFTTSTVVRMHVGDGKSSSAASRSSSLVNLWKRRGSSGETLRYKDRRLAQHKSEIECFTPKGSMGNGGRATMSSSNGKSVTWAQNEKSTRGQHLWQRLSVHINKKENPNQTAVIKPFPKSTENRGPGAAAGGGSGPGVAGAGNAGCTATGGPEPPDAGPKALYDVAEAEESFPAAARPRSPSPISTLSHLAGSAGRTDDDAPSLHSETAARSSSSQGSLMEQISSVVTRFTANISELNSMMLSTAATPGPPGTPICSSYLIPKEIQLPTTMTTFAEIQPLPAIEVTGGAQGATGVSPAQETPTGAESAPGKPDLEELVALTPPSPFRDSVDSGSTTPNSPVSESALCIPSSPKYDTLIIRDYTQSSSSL
Data set [2] can be described thus: Rat pharmacokinetics study, intravenous dosing. Format: in vivo. The conditions noted are these: compound 14; male Sprague-Dawley rats, IV 1.0 mg/kg, n=2. The procedure, abridged:
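Single IV dose of 1.0 mg/kg test compound given to male Sprague-Dawley rats (n=2). Half-life, mean residence time, plasma clearance and steady-state volume of distribution were derived for the parent and for its alcohol metabolite.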

Data set [3] in a line: Stability in rat whole blood at 37 °C. The class given is in vitro ADME. The following applies: one hour.
Data set [4] can be described thus: Metabolic stability in rat S9 hepatic fractions with and without NADPH. The class given is in vitro ADME. The conditions noted are these: for CLHEP (predicted hepatic clearance): QH = 70; for CLint scaled at 1 h: rat, liver S9 hepatic fractions, CLINT (intrinsic clearance).
Data set [5] in a line: Metabolic stability in human S9 hepatic fractions with and without NADPH. The class given is in vitro ADME. The conditions noted are these: for CLHEP (predicted hepatic clearance): QH = 21; for CLint scaled at 1 h: human, liver S9 hepatic fractions, CLINT (intrinsic clearance).

As to `O=C(Nc1ccc(F)cn1)c1cc(Oc2cncc(F)c2)cn2ncnc12` [Compound 2], in data set [1], the “selectivity vs. other mGlus” value is listed as over 500. `O=C(Nc1ccc(F)cn1)c1cc(Oc2cncc(F)c2)cc2cccnc12` [Compound 3]: on rat mGlu5 (compared with compound 2), the “potency versus mGlu5 (in words)” value was “similarly potent”.

`Cc1cccc(NC(=O)c2cc(C(=O)c3cncnc3)cc3cccnc23)n1` [Compound 12]: the “fold more active than 11” value on rat mGlu5 is recorded as “more than 10 fold”. Same read-out and setting: next, `O=C(c1cncnc1)c1cc(C(=O)Nc2ccc(F)cn2)c2ncccc2c1` [Compound 13]: “more than 10 fold”. In the case of `Cc1csc(NC(=O)c2cc(C(=O)c3cncnc3)cc3cccnc23)n1` [Compound 14], the “Clp” value in data set [2] was determined as 3430 mL/min/kg. Also, in data set [3], the “conversion to metabolite (ketone reduction, alcohol 53)” value was “near complete conversion”.

Take `Cc1csc(NC(=O)c2cc(C(F)c3cncnc3)cc3cccnc23)n1` (stereo not drawn) [Compound 21]: the “CLHEP (predicted hepatic clearance)” value in data set [4] (rat S9, +NADPH, CLHEP = (QH × CLINT)/(QH + CLINT)) is 51.8 mL/min/kg; in data set [4] (rat S9, −NADPH), 23.2 mL/min/kg; in data set [5] (human S9, +NADPH, CLHEP = (QH × CLINT)/(QH + CLINT)) it was 17.3 mL/min/kg; in data set [5] (human S9, −NADPH) it was 12.6 mL/min/kg. For the same compound, the intrinsic clearance (CLint scaled) at 1 h in data set [4] (rat S9, +NADPH) is 199 mL/min/kg; in data set [4] (rat S9, −NADPH), 34.7 mL/min/kg; in data set [5] (human S9, +NADPH) it was 98.2 mL/min/kg; in data set [5] (human S9, −NADPH), 31.3 mL/min/kg. Consider `N#Cc1ccc(NC(=O)c2cc(C(F)(F)c3cncnc3)cc3cccnc23)nc1` [Compound 32], for which the “mGlu5 pIC50 (±SEM)” value at rat mGlu5 was under 4.5.

With `COc1ccnc(NC(=O)c2cc(C(F)(F)c3cncnc3)cc3cccnc23)c1` [Compound 34], the “mGlu5 pIC50 (±SEM)” value on rat mGlu5 was under 4.5.

For `N#Cc1ccnc(NC(=O)c2cc(C(F)(F)c3cncnc3)cc3cccnc23)c1` [Compound 35], the “mGlu5 pIC50 (±SEM)” value on rat mGlu5 is recorded as under 4.5. As for `O=C(Nc1nc(C2CC2)cs1)c1cc(C(F)(F)c2cncnc2)cc2cccnc12` [Compound 36], the “fold drop in mGlu5 potency” value at rat mGlu5 (relative to compound 27 (methyl to cyclopropyl)) was 3.5 fold.
